Results as given in ChEMBL document CHEMBL1145053, “Stereoselective synthesis and structure-activity relationship of novel ceramide trafficking inhibitors. (1R,3R)-N-(3-hydroxy-1-hydroxymethyl-3-phenylpropyl)dodecanamide and its analogues” (J Med Chem, 2003).
Where “and” joins values, the source holds several entries; their conditions need not be identical. Equal values may be shown once.

Each molecule was assayed on CHO (assay: Inhibitory concentration on de novo synthesis of sphingomyelin (SM) by metabolic labeling of lipids in CHO cells with radioactive serine). Conditions: Cricetulus griseus.
Format: functional, cell-based
Outline: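 Compound tested at 0 to 1 μM in serum-free medium containing 0.01% (v/v) DMSO. Subconfluent CHO-K1 monolayers were preincubated at 4 °C for 15 min, then pulsed with L-[14C]serine (0.75 μCi) at 33 °C for 2 h. Labeled SM was separated by TLC, imaged, and normalized to cell protein. IC50 came from […] of a single assay series.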

SMILES | IC50 [nM]
CCCCCCCCCCCCCC(=O)N[C@@H](CO)C[C@@H](O)c1ccccc1 | 70
CCCCCCCCCCC(=O)N[C@@H](CO)C[C@@H](O)c1ccccc1 | 110
CCCCCCCCCC(=O)N[C@@H](CO)C[C@@H](O)c1ccccc1 | 300
CCCCCCCCCCCCCCCCC(=O)N[C@@H](CO)C[C@@H](O)c1ccccc1 | > 1000
CCCCCCCCCCCC(=O)N[C@@H](CO)C[C@@H](O)c1ccccc1 | 70
CCCCCCCCCCCCCCC(=O)N[C@@H](CO)C[C@@H](O)c1ccccc1 | 90
CCCCCCCCCCCCCCCC(=O)N[C@@H](CO)C[C@@H](O)c1ccccc1 | > 1000
CCCCCCCCCCCCC(=O)N[C@@H](CO)C[C@@H](O)c1ccccc1 | 50
CCCCCCCCCCCCCCCCCC(=O)N[C@@H](CO)C[C@@H](O)c1ccccc1 | > 1000

The molecules below were run on CHO (assay: Effect of compound on de novo synthesis of sphingomyelin (SM) by metabolic labeling of lipids in CHO cells with radioactive serine at 1 uM). Conditions: not given.
Format: functional, Cricetulus griseus
Outline: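 CHO-K1 subconfluent monolayers preincubated in serum-free medium with compound at 1 μM, 0.01% (v/v) DMSO, 4 °C for 15 min. L-[14C]serine (0.75 μCi) then added, 33 °C for 2 h. Lipids extracted, TLC-separated, labeled SM quantified by imaging analyzer and normalized to lysate protein. Reported as % of DMSO-only control; mean ± SD, n = 3.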

SMILES | Sphingomyelin synthesis, % of control
CCCCCCCCCCCC(=O)N[C@@H](COC)C[C@@H](O)c1ccccc1 | 79%
CCCCCCCCCCCC(=O)N[C@@H](CO)[C@H](O)[C@H](O)c1ccccc1 | 17%
CCCCCCCCCCCC(=O)N[C@@H](CO)[C@H](O)[C@@H](O)c1ccccc1 | 28%
CCCCCCCCCCCC(=O)N[C@@H](CO)[C@@H](O)[C@H](O)c1ccccc1 | 40%
CCCCCCCCCCCC(=O)N[C@@H](CO)[C@@H](O)[C@@H](O)c1ccccc1 | 57%
CCCCCCCCCCCC(=O)N[C@@H](CO)C[C@@H](OC)c1ccccc1 | 119%
CCCCCCCCCCCC(=O)N[C@@H](CO)C[C@@H](O)c1ccccc1 | 8.2% and 4%
CCCCCCCCCCCC(=O)N[C@@H](COC)C[C@@H](OC)c1ccccc1 | 130%
